From PubChem
ALR H2O2 inh: human ALR oxidase inhibition via reduced H2O2; P55789; purified ALR, DTT oxidation, H2O2 HRP-luminol luminescence; inhibition, % (no concentration beside the values); actives 3.8% (n = 290,000);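 active means mean replicate inhibition above about 79%, with every replicate also reaching it, limit read from the data; inconclusive means only one of the two criteria met; inactive means mean below limit and not every replicate reaching it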
Target sequence (P55789 whole entry, looked up): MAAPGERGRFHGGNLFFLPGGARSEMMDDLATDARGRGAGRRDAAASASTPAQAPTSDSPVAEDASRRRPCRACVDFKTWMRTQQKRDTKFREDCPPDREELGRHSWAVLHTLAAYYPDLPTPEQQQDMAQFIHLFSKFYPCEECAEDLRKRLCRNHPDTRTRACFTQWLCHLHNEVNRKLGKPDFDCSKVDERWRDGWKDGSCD
ZTA counter: blocks Epstein-Barr virus ZTA, an EBNA-1 counter-screen | AID 2234 | ZTA-DNA binding, fluorescence polarization | P03206 | actives 0.15% (n = 320,000) | inhibition, % at 11 µM; in the data active means inhibition above about 33%
Target sequence (P03206 whole entry, looked up): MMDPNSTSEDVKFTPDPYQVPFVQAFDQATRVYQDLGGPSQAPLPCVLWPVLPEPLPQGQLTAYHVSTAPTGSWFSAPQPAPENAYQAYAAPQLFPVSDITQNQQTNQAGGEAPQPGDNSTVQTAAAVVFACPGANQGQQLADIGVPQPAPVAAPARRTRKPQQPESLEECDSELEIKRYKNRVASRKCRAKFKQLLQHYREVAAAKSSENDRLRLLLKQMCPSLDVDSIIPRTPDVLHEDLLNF
EBNA-1 inhibitor: blocks EBNA-1 binding to DNA. EBNA-1 DNA binding, fluorescence polarization. inhibition, % at 14.8 µM. actives 0.34% (n = 300,000); in the data active means inhibition above about 28%
NS3 helicase inh: blocks Hepatitis C virus NS3 helicase unwinding; inhibition, % at 10.9 µM; actives 0.56% (n = 290,000); NS3 helicase DNA unwinding, Cy5 molecular beacon fluorescence;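 active means inhibition above the mean of all tested compounds plus 3 SD, set per campaign, cut at about 35% in these data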
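System: HCV NS3 helicase fragment; control set: DMSO and thioflavine S; technique: Cy5 fluorescence at 0 and 60 min, beacon hairpin quenching; reagent: beacon DNA duplex substrate plus ATP; replicates: singlicate; schedule: 1 h reaction at 25 °C, ATP-initiated; medium: MOPS buffer pH 6.5 with MgCl2, DTT, Tween20, BSA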
core dimer inh: blocks dimerization of HCV core protein; TR-FRET GST/Flag-core106 dimerization, 1536-well; inhibition, % at 5 µM; actives 0.33% (n = 300,000);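 active means inhibition above the mean of all tested compounds plus 3 SD, set per screening campaign, cut at about 45% in these data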
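test system = GST/Flag-tagged HCV core106 proteins | probe or stimulus = Eu donor and XL665 acceptor anti-tag antibodies | times = compound-protein-antibody incubation 4 h at 22.5 °C | signal = TR-FRET, excitation 340 nm, emission 617 and 671 nm | measure = percent inhibition of core106 dimerization signal | controls = wells lacking GST-core106 and wells with excess unlabelled core106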
PfM18AAP inh: blocks P. falciparum M18 aspartyl aminopeptidase. recombinant PfM18AAP, H-Glu-NHMec fluorogenic cleavage. inhibition, % at 7.35 µM. actives 1.2% (n = 290,000). AID 1822;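 active means inhibition above the campaign mean inhibition over all tested compounds plus 3 SD, cut at about 28% in these data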
Each line names hits and unclear results; the compound was inactive in the other large screens. Rows were chosen to be rich in hits. Some 5.2% of all compounds tested hit in one or more screens of this group.

CCn1c(NC(=O)c2ccc(C)cc2)c2ccccc2nc1=O	ALR H2O2 inh 95
Cc1sc2nc(CN3CCOCC3)nc(Cl)c2c1C	none
CCOCc1c(C(=O)OCC(=O)NCc2ccc(F)cc2)oc2ccccc12	none (no result: ALR H2O2 inh, EBNA-1 inhibitor, NS3 helicase inh, core dimer inh, PfM18AAP inh)
O=Cc1cn(-c2ccccc2)nc1-c1ccccc1	none
COc1ccc([C@@H]2CC(=O)c3c(O)cc(O[C@@H]4O[C@H](CO[C@@H]5O[C@@H](C)[C@H](O)[C@@H](O)[C@H]5O)[C@@H](O)[C@H](O)[C@H]4O)cc3O2)cc1O	none
COC(=O)c1cc(NC2c3ccccc3C(=O)N2Cc2ccco2)cc(C(=O)OC)c1 (stereo not drawn)	none
COc1ccc(CC(=O)N/N=C(\C)CC(=O)Nc2ccc(N(C)C)cc2)cc1	ALR H2O2 inh 94
COc1ccc(S(=O)(=O)Nc2ccc(O)c3ccccc23)cc1	ALR H2O2 inh 88.8
CC(C)CC1NC(=O)c2ccccc2-n2c1nc1ccc(Cl)cc1c2=O (stereo not drawn)	none (no result: ZTA counter, EBNA-1 inhibitor, NS3 helicase inh, core dimer inh, PfM18AAP inh)
COc1cccc2cc(-c3nc(-c4cccs4)cs3)c(=O)oc12	core dimer inh 50.8
O=C(CNc1ccc(Br)cc1)NNC1=NCCC1	none (no result: ALR H2O2 inh)
Cc1cc2c(N=O)c(NO)ccc2[nH]1	ALR H2O2 inh 79
COc1ccc(N2CCN(C(=O)CCNS(=O)(=O)c3cccs3)CC2)cc1	ALR H2O2 inh 94
O=C(O)c1ccc(/C=N/n2cc(-c3ccccc3)[nH]c2=S)cc1	ALR H2O2 inh 99.1, PfM18AAP inh 48.2
Cc1ccc(C)c(OCCNc2ncccc2[N+](=O)[O-])c1	none
Cc1ccc(S(=O)(=O)NNc2ccccc2)c(C)c1	ALR H2O2 inh 100.1
Cc1cc(C)n(CCC(=O)N2CCCC(Nc3ccc(F)cc3)C2)n1 (stereo not drawn)	ALR H2O2 inh 98
CSc1cccc(CN2CCCC(CNC(=O)c3ccco3)C2)c1 (stereo not drawn)	none
C[C@]12CCC(=O)C=C1C=C[C@@H]1[C@@H]2CC[C@@]2(C)[C@H]1CC[C@@]21CCC(=O)O1	none (no result: ZTA counter, EBNA-1 inhibitor, core dimer inh)
Cc1cc(C)c(OCC(=O)NCCCn2nc(C)cc2C)c(C)c1	none (no result: EBNA-1 inhibitor, NS3 helicase inh, core dimer inh, PfM18AAP inh)
Cc1oc(-c2ccccc2F)nc1CS(=O)CC(=O)NCc1ccccn1 (stereo not drawn)	ALR H2O2 inh 99.2
O=C1CCc2cc(S(=O)(=O)N3CCC(C(=O)Nc4nccs4)CC3)ccc2N1	none
CCN(CC(=O)N1CCOCC1)S(=O)(=O)c1ccc2ccccc2c1	none (no result: ZTA counter, EBNA-1 inhibitor, core dimer inh)
O=C(/C=C/c1ccc(O)c(O)c1)O[C@@H]1C[C@](O)(C(=O)O)C[C@@H](O)[C@H]1O	ALR H2O2 inh 100 (no result: NS3 helicase inh, PfM18AAP inh)
CCN(CC)Cc1cc(O)c(CN(CC)CC)cc1O	PfM18AAP inh 29 (no result: ALR H2O2 inh, ZTA counter, EBNA-1 inhibitor, core dimer inh)
Cc1ccc(C)c(S(=O)(=O)N2CCN(C(=O)c3sccc3C)CC2)c1	none (no result: ALR H2O2 inh, NS3 helicase inh, PfM18AAP inh)
Oc1cccc2cnccc12	ALR H2O2 inh 99
S=c1[nH]cnc2scc(-c3ccc(Br)cc3)c12	none
O=C(Nc1cccnc1)c1ccc(Cl)c(S(=O)(=O)N2CCCC2)c1	none
Cc1ccn2cc(-c3cccc(S(=O)(=O)N4CC(C)OC(C)C4)c3)nc2c1 (stereo not drawn)	ALR H2O2 inh 97
COC(=O)c1ccc(OCCN2CCCCCC2)cc1	none
CCOC(=O)c1sc(N)c(C#N)c1CSc1nc2ccc(C)cc2[nH]1	ALR H2O2 inh 91
Cc1nc(C)c(/C(O)=C\c2nc3ccc([N+](=O)[O-])cc3oc2=O)o1	ALR H2O2 inh 99
NS(=O)(=O)c1ccc(Sc2ccc3ccccc3c2)nc1	ALR H2O2 inh 99.0
O=C(Nc1ccc(N2CCOCC2)cc1)c1ccc2nc(-c3ccco3)c(-c3ccco3)nc2c1	none (no result: ALR H2O2 inh)
CCOC(=O)c1sc(NC(=S)NC(=O)C2CCCC2)cc1C	core dimer inh 46
COc1ccc(CNc2cc(C)ccc2C)c(OC)c1OC	ALR H2O2 inh 98
CCCCCCn1c(N2CCN(c3ccccc3)CC2)nc2c1c(=O)n(C)c(=O)n2C	none
CCCNC(=O)c1ccc2c(=O)c(O)c(-c3ccc(C)cc3)[nH]c2c1	none (no result: NS3 helicase inh, PfM18AAP inh)
Cc1ccc(C(=O)NC(=C(Cl)Cl)S(=O)(=O)c2ccc(Cl)cc2)cc1	none
CCCCC1=CC2=C(c3ccco3)C(=O)C(C)(OC(=O)c3ccc(OC)cc3)C(=O)C2=CN1C1CC1 (stereo not drawn)	none (no result: NS3 helicase inh, PfM18AAP inh)
Cc1ccccc1N=C(NO)c1nonc1N	PfM18AAP inh 29
Clc1nccnc1N/N=C/c1ccc(Br)cc1	none
Cc1ccccc1CS(=O)(=O)c1ccc(C(=O)N2CCC(C)CC2)cc1[N+](=O)[O-]	ALR H2O2 inh 97.2
CCn1ccnc1C(O)c1ccc(N(C)C)cc1 (stereo not drawn)	ALR H2O2 inh 99
COc1cc(C[C@@H](CO)[C@H](CO)Cc2ccc(O)c(OC)c2)ccc1O	ALR H2O2 inh 97.2 (no result: NS3 helicase inh, PfM18AAP inh)
Cc1nn(C)cc1S(=O)(=O)Nc1ncccn1	none
CC1(C)Nc2ccccc2N(Cc2ccc([N+](=O)[O-])cc2)C1=O	ALR H2O2 inh 96
Cc1ccc(-n2c(-c3nn(C)cc3Cl)n[nH]c2=S)cc1	none
O=C(NCc1ccco1)c1ccccc1Nc1ccc(F)cc1	ALR H2O2 inh 99
Cc1ccccc1Nc1c(-c2ccncc2)nc2ccc(Br)cn12	ALR H2O2 inh 98
O=C(O)/C=C/C(=O)Nc1ccc(-c2ccccc2)cc1	ALR H2O2 inh 98.2
CCOc1ccc(NC(=O)c2ccccc2C(=O)c2ccccc2)cc1OCC	none (no result: ALR H2O2 inh)
S=c1[nH]c2cc(Cl)ccc2s1	ALR H2O2 inh 98.2
CCC(C)Nc1nc(-c2c[nH]c3ccccc23)cs1 (stereo not drawn)	ZTA counter 55
COc1ccc(N2CCN(C3CC(=O)N(Cc4ccccc4)C3=O)CC2)cc1 (stereo not drawn)	ALR H2O2 inh 92
COc1cc(/C=C/C(=O)OCC(=O)Nc2ccccc2Sc2ccc(Cl)cc2)ccc1O	ALR H2O2 inh 91
CCC(C)(C)NC(=O)Cn1c(-c2ccc(C)cc2)noc1=O	none
C#CCOCCOCCOCCNc1nc(N2CCN(C(=O)[C@H](Cc3cc4ccccc4[nH]3)n3cc([C@@H](N)C(C)CC)nn3)CC2)nc(N2CCN(C(=O)[C@H](Cc3cc4ccccc4[nH]3)n3cc([C@@H](N)Cc4ccc(O)cc4)nn3)CC2)n1 (stereo partly drawn)	ZTA counter 55, EBNA-1 inhibitor 46
CCCCCCCCCCCC(=O)NC(C(=O)OCC)C(O)c1cccc([N+](=O)[O-])c1 (stereo not drawn)	none
Cc1ccc(S(=O)(=O)NCC(=O)N2CCN(c3ccc(F)cc3)CC2)cc1	none
CNc1nc(Nc2ccc(C(C)=O)cc2)nc(OC(C(F)(F)F)C(F)(F)F)n1	ALR H2O2 inh 100
Cc1csc(CNC(=O)C2CCC(=O)N(CCc3cccc(F)c3)C2)n1 (stereo not drawn)	none
COc1ccccc1C(=O)NC(CCSC)C(=O)NNC(=O)c1ccncc1 (stereo not drawn)	none (no result: NS3 helicase inh, PfM18AAP inh)
NS(=O)(=O)c1ccc(N=Nc2c(=O)[nH]n3c(=O)c4c([nH]c23)CCCC4)cc1	PfM18AAP inh 48
Cc1cc(N2CCN(c3ccccc3)CC2)n2ncnc2n1	ALR H2O2 inh 98
FC(F)(F)c1cccc(N2CCN(C(=S)NCC3CCCO3)CC2)c1 (stereo not drawn)	none
CCOC(=O)/C(C#N)=C1/CCCCCN1C	none
C=CCSc1nnc2c(n1)OC=Nc1ccccc1-2	none
Cc1ccc(CN2CCN(C(=O)C3CCCO3)CC2)cc1 (stereo not drawn)	ALR H2O2 inh 99
Cc1nnsc1-c1nnc(SCC(=O)c2ccccc2)n1C1CC1	ALR H2O2 inh 84.2
O=C(Nc1ccc(NC(=O)N2CCN(c3ccccc3O)CC2)cc1)N1CCN(c2ccccc2O)CC1	PfM18AAP inh 29
